Most compounds without a hit are left out; they make up all but 5.7% or so of the library.
Mdm2 MdmX PPI – human Mdm2/MdmX binding inhibition | inhibition, % at 8 µM | 330,000 compounds, 3% hits | O15151+Q00987 | SaOS-2 split-luciferase Mdm2/MdmX complementation, luminescence;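 active means inhibition of at least 50% at 8 µM in the primary screen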
Target sequence (O15151 whole entry, looked up): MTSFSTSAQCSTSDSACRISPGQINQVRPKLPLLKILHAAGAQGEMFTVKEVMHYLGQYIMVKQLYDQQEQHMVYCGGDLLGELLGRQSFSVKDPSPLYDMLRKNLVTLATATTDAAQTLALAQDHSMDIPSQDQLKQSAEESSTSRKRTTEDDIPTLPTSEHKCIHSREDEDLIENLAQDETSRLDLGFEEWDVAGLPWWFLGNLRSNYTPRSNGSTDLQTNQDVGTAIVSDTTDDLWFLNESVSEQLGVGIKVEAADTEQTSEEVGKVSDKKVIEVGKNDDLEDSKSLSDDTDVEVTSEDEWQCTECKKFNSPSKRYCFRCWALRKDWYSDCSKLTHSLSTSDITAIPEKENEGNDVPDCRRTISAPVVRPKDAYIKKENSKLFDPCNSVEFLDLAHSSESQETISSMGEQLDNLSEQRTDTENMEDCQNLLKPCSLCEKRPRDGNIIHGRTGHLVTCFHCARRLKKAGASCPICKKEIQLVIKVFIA
Target sequence (Q00987 whole entry, looked up): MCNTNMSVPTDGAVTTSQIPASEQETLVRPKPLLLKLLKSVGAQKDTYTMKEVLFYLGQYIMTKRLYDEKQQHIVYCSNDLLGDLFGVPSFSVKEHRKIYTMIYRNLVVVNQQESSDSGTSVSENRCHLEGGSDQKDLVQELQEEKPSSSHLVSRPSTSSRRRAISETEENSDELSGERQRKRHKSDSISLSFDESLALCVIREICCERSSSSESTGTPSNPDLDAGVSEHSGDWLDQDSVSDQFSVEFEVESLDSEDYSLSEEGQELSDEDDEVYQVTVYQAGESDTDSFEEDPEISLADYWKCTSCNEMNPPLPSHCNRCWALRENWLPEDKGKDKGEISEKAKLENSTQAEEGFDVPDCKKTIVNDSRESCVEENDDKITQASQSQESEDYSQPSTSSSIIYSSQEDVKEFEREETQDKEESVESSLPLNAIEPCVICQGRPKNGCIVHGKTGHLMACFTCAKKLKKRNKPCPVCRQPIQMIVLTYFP
Beta apoptosis – beta cell apoptosis inhibition; INS-1E cytokine-induced death, ATP luminescence, 48 h; percent of positive-control rescue, neutral wells zero; protection from apoptosis, % (concentration not given with the values); 300,000 compounds, 0.8% hits; AID 435005;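 active means Every replicate reaches about 75%, or at least half do and their mean reaches it too, limit read from the data; inconclusive means At least half of replicates reach the limit but their mean does not; inactive means Under half of replicates reach the limit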;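 further: 0% = cytokine-treated negative control wells and 100% = positive control rescue; higher means more ATP so stronger rescue from cytokine killing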
CSC inhib – cancer stem cell inhibition | cancer stem cell-like cells viability, luminescence | inhibition, % at 7.5 µM | 300,000 compounds, 1.1% hits | AID 2717; in the data active means inhibition above about 75%; inconclusive means no clear call, values can overlap the other calls; tested in HMLE shEcad cells
Calb FLC – affects C. albicans growth with fluconazole. 300,000 compounds, 0.57% hits. growth inhibition, % (concentration not given with the values). C. albicans CaCi-2 (fluconazole-resistant clinical isolate) + fluconazole, Alamar Blue growth, 48 h. AID 1979;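 active means growth inhibition above about 58% in most replicates, limit read from the data, passing the limit was not always enough; inconclusive means exactly half the replicates above a set limit; inactive means most replicates below a set limit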;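 further: all wells also contain fluconazole at 8 µg/ml as a sub-toxic cotreatment; 0% = median of DMSO wells and 100% = median of geldanamycin control wells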
SKKanGAS inh – inhibitors of SKKanGAS S. pyogenes growth in kanamycin (SK-promoter or general growth effect); BacTiter-Glo, 6 h; inhibition, % at 7.5 µM; 300,000 compounds, 1.3% hits; AID 1662;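 active means mean replicate score, as percent of positive control median, at least 50; inconclusive means mean below 50 but one replicate at or above 50; inactive means mean and every replicate below 50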;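 further: strain carries kanamycin resistance gene driven by streptokinase promoter and grows in 40 µg/ml kanamycin; loss of luminescence reflects streptokinase promoter inhibition or plain growth inhibition; 0% = median of DMSO wells and 100% = positive control at its reference dose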
T cruzi repl – blocks replication of Trypanosoma cruzi; T. cruzi beta-gal in NIH3T3, luminescence, 90 h; inhibition, % (no concentration beside the values); 300,000 compounds, 1.4% hits; AID 1885;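 active means mean inhibition across valid replicates above about 55%, limit read from the data; inconclusive means mean below that limit but half or more replicates reach it; inactive means mean below it, under half of replicates reach it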;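 further: signal also drops with host cell toxicity which is not excluded here; 0% = plate median of DMSO wells and 100% = zero luminescence signal; higher percent means less beta-gal luminescence so fewer parasites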
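Assay system: NIH/3T3 fibroblasts plus reporter T. cruzi. Amount: NIH/3T3 cells, 5,000 per well. Buffer or medium: DMEM, 2% fetal bovine serum. Doses: compound pinned at 50 nL/well, DMSO. Schedule: ≥90 h infection period, 3 h prior cell attachment. Signal: luminescent β-galactosidase signal after 60 min lysis. Read-out: parasite load inhibition, %.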
Starred values were filed as active, the others as inactive; ? = inconclusive; nt = not tested or not shown.

SMILES	Mdm2 MdmX PPI	Beta apoptosis	CSC inhib	Calb FLC	SKKanGAS inh	T cruzi repl
O=C(Cn1cnc2cc([N+](=O)[O-])ccc2c1=O)Nc1ccc2c(c1)OCO2	-30	-4	-7	5	-13	55*
CCCCOc1ccc(C(=O)Nc2cccc(-n3cnnn3)c2)cc1OC	16	-3	11	nt	8	11
O=C(Cc1ccc([N+](=O)[O-])cc1)NNC(=O)c1ccc2c(c1)OCO2	11	-4	10	113*	nt	nt
CCCN(CCC)S(=O)(=O)c1ccc(NC(=O)c2cc(C(=O)OC)cc([N+](=O)[O-])c2)cc1	2	-8	16	35	6	74*
C[C@]12CC[C@@H]3c4ccc(O)cc4CC[C@H]3[C@@H]1CCC2=O	42	-3	-4	nt	-2	-3
O=C(c1ccc2c(=O)n3c(nc2c1)CCC3)N1CCN(S(=O)(=O)c2cccc(F)c2)CC1	3	3	-1	0	-8	2
COc1ccccc1C(c1nnnn1Cc1ccco1)N1CCN(c2cccc(C)c2C)CC1 (stereo unspecified)	-27	6	42	-1	27	74*
O=C(c1ccc([N+](=O)[O-])cc1[N+](=O)[O-])N1CCc2ccccc21	12	2	25	27	5	58*
Cn1cc(C(=O)c2ccc(Cl)cc2Cl)cc1C(=O)N/N=C(\N)COc1ccccc1	22	8	10	-3	-1	4
CC(OC(=O)C1CC1)C(=O)Nc1ncc(Cl)cc1Cl (stereo unspecified)	13	0	-20	nt	nt	nt
O=C(Oc1cccc2cccnc12)c1cccc(N2C(=O)C3C4CCC(C4)C3C2=O)c1 (stereo unspecified)	9	79*	3	0	0	6
CCOc1ccc2nc(NC(=O)C3CCCN(S(=O)(=O)c4cccs4)C3)sc2c1 (stereo unspecified)	15	4	nt	11	42	61*
COCC(=O)Nc1ncc(S(=O)(=O)c2ccc([N+](=O)[O-])cc2)s1	11	-2	-12	29	1	27
CCCC(c1nnnn1Cc1ccco1)N1CCN(c2cc(Cl)ccc2C)CC1 (stereo unspecified)	-1	2	136*	nt	nt	nt
N#CC1CC(c2ccccc2)=NN1c1ccccc1[N+](=O)[O-] (stereo unspecified)	-68	-3	-4	85*	-8	8
Cc1ccc(CC(=O)c2ccc(Cl)cc2)cc1	-26	-11	-7	15	2	-18
Cn1nc(C(=O)OCC(=O)Nc2ccc(SC(F)F)cc2)c2ccccc2c1=O	2	-1	-3	nt	nt	nt
NC(c1ccccc1)c1cccnc1 (stereo unspecified)	5	1	6	-2	-2	3
Cc1cccc(NC(=O)Cn2c(/C=C/c3ccccc3)nc3ccccc32)c1	-40	80*	14	-7	16	17
CCOC(=O)C(=O)NNc1ccc(Cl)cc1	-19	-1	82*	-20	3	48
COc1ccc(/C=C/c2c(-c3ccc(OC)cc3)oc3ccc(-c4ccc(OC)cc4)cc23)cc1	-3	2	10	1	-6	-14
CC1CCCN(CCCNC(=O)C2CCN(S(=O)(=O)N3CCC4(CC3)OCCO4)CC2)C1 (stereo unspecified)	-3	0	-9	1	1	10
COc1ccccc1-c1cc(-c2ccc(O)cc2)nc(N)c1C#N	38	-8	19	2	18	-6
COC(=O)[C@@H](Cc1ccccc1)N(Cc1ccccc1)S(=O)(=O)N(Cc1ccccc1)[C@H](Cc1ccccc1)C(=O)OC	34	119*	26	nt	nt	nt
O=C(NC1CCCCC1)C(c1ccc(F)cc1)N(C(=O)Cc1ccsc1)c1ccc(F)cc1 (stereo unspecified)	5	-5	-14	11	-3	74*
SMILES	Mdm2 MdmX PPI	Beta apoptosis	CSC inhib	Calb FLC	SKKanGAS inh	T cruzi repl
CCOc1ccccc1NC(=S)N1CCN(c2ccccc2F)CC1	24	0	1	-20	-1	12
COc1cc(NC(=O)C23CC4CC(C2)CC(n2cnc([N+](=O)[O-])n2)(C4)C3)cc(OC)c1	26	2	2	-8	-1	34
Cc1cccc2cc(CN(Cc3ccc(F)cc3)Cc3nnnn3C3CCCC3)c(=O)[nH]c12	42	2	30	9	8	56*
Cc1ccccc1CNc1ccc(C(CC(N)=O)NC(=O)c2ccccc2)cc1[N+](=O)[O-] (stereo unspecified)	22	4	78*	2	-1	-7
O=C1CCC(C(=O)N2CCCC(N3CCN(c4cccc(C(F)(F)F)c4)CC3)C2)=NN1 (stereo unspecified)	4	0	10	68	4	-3
CCN1CCN(CCNC(=O)c2ccc(/C=C3/Sc4ccccc4N(Cc4ccccc4C)C3=O)cc2)CC1	nt	nt	nt	?	8	33
O=C(Cc1ccccc1)Nc1nonc1NC(=O)c1ccccc1	4	2	-10	81*	0	-11
O=c1c2c3c(sc2n(CCN2CCCCC2)c(=O)n1Cc1ccco1)CCCCC3	-2	93*	-3	5	0	63*
COC(=O)[C@]1(CC(C)C)N[C@H](c2ccc(-c3ccc(F)cc3)cc2)[C@@H]2C(=O)N(C)C(=O)[C@@H]21	25	4	18	-14	6	18
CCN(CC)S(=O)(=O)c1cccc(-c2nnc(SCCCC(=O)c3ccc(F)cc3)o2)c1	28	17	-3	11	13	60*
Cc1cc(C)cc(Nc2ccc([N+](=O)[O-])nc2[N+](=O)[O-])c1	-19	-2	-3	-11	-3	67*
COc1cccc(/C=N/n2c(N)nc3ccccc32)c1OC	19	-1	5	-5	53*	8
O=C(O)CCSSCCC(=O)O	24	-1	-10	nt	nt	nt
Cc1cccc(N2CCN(S(=O)(=O)c3c(C)noc3/C=C/N(C)C)CC2)c1C	38	0	29	-6	15	11
O=C(/C=C/NCc1cccnc1)c1ccc(Br)cc1	6	-4	-7	0	0	22
O=C(/C=C/c1cccs1)NC(=S)NNC(=O)Cc1cccs1	26	4	34	-6	68*	-5
CN(C(=O)c1ccc(NC(=O)Cc2cccc(NC(=O)C3CCN(C(=O)c4ccccc4)CC3)c2)cc1)C1CCCC1	12	4	14	nt	nt	nt
Cc1ccc(NC(=S)N2CCC(NC(=O)c3ccc(F)cc3)CC2)cc1C	36	2	-8	-5	-1	-22
C[C@H](CO)N1C[C@H](C)[C@@H](CN(C)S(C)(=O)=O)Oc2ccc(NC(=O)Cn3cnnn3)cc2C1=O	4	-11	nt	nt	nt	nt
CCOC(=O)/C(=C\c1ccc([N+](=O)[O-])o1)NC(=O)c1ccccc1	25	-8	0	68	2	68*
O=C(Nc1ccccc1)Nc1nc(-c2ccccc2)cs1	-7	9	-12	-7	-11	23
FC(F)(F)c1nc(N2CCN(c3ccccc3)CC2)nc2c1CCCCC2	22	16	65	0	68*	7
CCCNC(=O)c1ccc2c(=O)c(O)c(-c3ccc(Cl)c([N+](=O)[O-])c3)[nH]c2c1	36	79*	-16	114*	2	-9
